Experimental data from PubChem BioAssay AID504829 (Southern Research Specialized Biocontainment Screening …, 2011).

Test system: HEp-2 RSV CPE, time of addition, CellTiter-Glo viability
Assay: protection from RSV CPE by addition time, mechanism study for RSV inhibitor project, cell-based, time of addition, HEp-2 (AID 504829)
Details: at 25 µM, stronger effect = higher value
How it was run: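 Read-out basis: percent viable HEp-2 cells for each compound addition time / System: HEp-2 human cell line, virus-infected / Measured by: ATP-based luminescence with CellTiter-Glo reagent / Reagent: respiratory syncytial virus Long strain infection, MOI 0.12 / Incubation: compound addition from 1 h before to 24 h after infection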

[1] = measured here: added 1 h before infection
[2] = measured here: added 1 h post infection
[3] = measured here: added 7 h post infection
[4] = measured here: added 21 h post infection
[5] = measured here: added 24 h post infection

SMILES	viability (protection from CPE) [%]	viability [1] [%]	viability [2] [%]	viability [3] [%]	viability [4] [%]	viability [5] [%]
Cc1ccc(C)c(NC(=O)[C@@H]2CCCN2S(=O)(=O)c2cccc3cccnc23)c1	91.4	91.6	61.7	49.6	35.1	27.7
Cc1ccc(NC(=O)[C@@H]2CCCN2S(=O)(=O)c2cccc3cccnc23)c(C)c1	77.1	87.5	56	51.8	29	23.1
COc1ccc(C)c(NC(=O)[C@@H]2CCCN2S(=O)(=O)c2cccc3cccnc23)c1	81.8	90.4	63.3	52.1	34.3	24.8
